These results are taken from ChEMBL document CHEMBL4020842, “Discovery of N1-(4-((7-Cyclopentyl-6-(dimethylcarbamoyl)-7 H-pyrrolo[2,3- d]pyrimidin-2-yl)amino)phenyl)- N8-hydroxyoctanediamide as a Novel Inhibitor Targeting Cyclin-dependent Kinase 4/9 (CDK4/9) and Histone Deacetlyase1 (HDAC1) against Malignant Cancer” (J Med Chem, 2018).

In series [1] the test system is A549. Briefly: Induction of apoptosis in human A549 cells assessed as early apoptotic cells at 5 uM after 48 hrs by annexin V-FITC/propidium iodide staining based flow cytometry (reference value: 0.41%). Type of series: functional. On the technique in general: In flow cytometry, cells or beads pass a laser one at a time.
The subject of series [2] is Mus musculus. In words: Downregulation of Bcl2 level in tumor of Balb/c mouse implanted with mouse Fluc-labeled 4T1 cells at 90 to 130 mg/kg, […] daily for 18 days by immunohistochemical analysis. Type of series: functional, organism-based.
Series [3] has as its system NCI-H460. In words: Downregulation of CDK4 protein expression in human NCI-H460 cells after 48 hrs by Western blot method. Type of series: functional, cell-based. Put shortly:
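Treated cells were lysed and CDK4 and cyclin D1 protein levels were assessed by Western blot.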
Background: In western blotting, separated proteins are transferred to a membrane and probed.

Series [4] addresses Histone deacetylase 1 (Homo sapiens, UniProt Q13547). In words: Inhibition of HDAC1 in human NCI-H460 cells assessed as increase in acetylated-histone H3 level at 1 to 5 uM after 48 hrs by Western blot method. The format is cell-based.
Series [5] concerns NCI-H1299. Briefly: Cytotoxicity against human NCI-H1299 cells assessed as reduction in cell viability after 72 hrs by CCK8 assay. The format is functional, cell-based. The conditions noted are these: NCI-H1299, 72 h. On the technique in general: Formazan colour is commonly taken as a measure of viable cells.
Series [6] deals with T47D. In words: Induction of apoptosis in human T47D cells assessed as early apoptotic cells at 1 uM after 48 hrs by annexin V-FITC/propidium iodide staining based flow cytometry (reference value: 7.7%). Type of series: functional.
Series [7] in a line: Half life in Sprague-Dawley rat at 20 mg/kg, po administered as single dose by HPLC analysis. Type of series: ADME, organism-based. The conditions noted are these: in vivo.
Series [8] is described as follows: Oral bioavailability in Sprague-Dawley rat at 20 mg/kg administered as single dose by HPLC analysis. The format is ADME, organism-based. The conditions noted are these: in vivo.
Series [9] in a line: Cmax in Sprague-Dawley rat at 20 mg/kg, iv administered as single dose by HPLC analysis. The format is ADME, organism-based. Also noted: dose 20 mg/kg, route intravenous. Particulars: in vivo.
The subject of series [10] is T47D. In words: Cell cycle arrest in human T47D cells assessed as decrease in S-phase at 625 nM after 24 hrs by propidium iodide staining based flow cytometry. The format is functional. The method, boiled down:
(§1)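 Cells were exposed for 24 h to a range of concentrations (625 nM, 2.5 and 10 µM), with DMSO vehicle as control. They were then stained with propidium iodide and analysed by flow cytometry to obtain the percentages of cells in G0/G1, S and G2 phases.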

The subject of series [11] is HepG2. Briefly: Induction of apoptosis in human HepG2 cells assessed as early apoptotic cells at 5 uM after 48 hrs by annexin V-FITC/propidium iodide staining based flow cytometry (reference value: 0.3%). The format is functional.
The test system of series [12] is HepG2. Briefly: Cell cycle arrest in human HepG2 cells assessed as accumulation at G0/G1 phase at 625 nM after 24 hrs by propidium iodide staining based flow cytometry. Type of series: functional. The method, boiled down: as §1
Series [13] deals with HepG2. In words: Cell cycle arrest in human HepG2 cells assessed as accumulation at G2 phase at 2.5 to 10 uM after 24 hrs by propidium iodide staining based flow cytometry. Type of series: functional. The method, boiled down: as §1
Series [14] can be described thus: AUC (0 to infinity) in Sprague-Dawley rat at 20 mg/kg, iv administered as single dose by HPLC analysis. The conditions noted are these: in vivo. Type of series: ADME, organism-based. Also on record: dose 20 mg/kg, route intravenous, time infinity.
Series [15] deals with NCI-H460. In words: Induction of apoptosis in human NCI-H460 cells assessed as live cells at 10 uM after 48 hrs by annexin V-FITC/propidium iodide staining based flow cytometry (reference value: 97.3%). The format is functional.
The nature of series [16]: Aqueous solubility in water at 1 mg using acid formulation sonicated for 24 hrs and incubated under unstirred condition for 24 hrs by HPLC method. Type of series: physicochemical.
In series [17] the target is Cyclin-dependent kinase 1/cyclin B1 (Homo sapiens) (UniProt P06493+P14635). In words: Inhibition of recombinant human full length C-terminal 6His-tagged CDK1/N-terminal GST-tagged Cyclin-B co-expressed in baculovirus infected sf21 cells at 1 uM using histone H1 substrate in presence of [gamma33P]ATP after 10 mins by scintillation counting method relative to control.

Series [18] has as its system Hep 3B2. Briefly: Induction of apoptosis in human Hep3B cells assessed as caspase-3 cleavage after 48 hrs by Western blot method. Type of series: functional, cell-based. The method, boiled down: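 Cells were treated with or without compound and control for 48 h, then lysed. Bcl-2 and cleaved caspase 3 were assessed by Western blot.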
A short description of series [19]: MRT (0 to infinity) in Sprague-Dawley rat at 20 mg/kg, po administered as single dose by HPLC analysis. Particulars: in vivo. The format is ADME, organism-based.
Series [20] concerns NCI-H460. In words: Induction of apoptosis in human NCI-H460 cells assessed as live cells at 1 uM after 48 hrs by annexin V-FITC/propidium iodide staining based flow cytometry (reference value: 97.3%). Type of series: functional.
For series [21], the system named is HepG2. In words: Induction of apoptosis in human HepG2 cells after 48 hrs by annexin V-FITC/propidium iodide staining based flow cytometry. Type of series: functional, cell-based.

By inhibition is commonly meant the drop in the measured response relative to a control, in per cent. As usually defined, the IC50 is the concentration that gives 50% inhibition. As usually defined, the half-life is the time in which the quantity being followed falls by half. Low readings indicate rapid decline, high ones slow decline. What is called bioavailability is the share of a dose that reaches the circulation, judged against a reference dose that is usually intravenous. Read a low bioavailability as little systemic uptake. The Cmax is the maximum level reached in the sampled fluid or tissue. Usually AUC(0-inf) stands for the area under the concentration-time curve extrapolated to infinity. As usually defined, the MRT inf is a mean duration of stay, worked out from the concentration-time curve.

The source made the active and inactive calls. The rule behind the calls is not given here.

Cyclin-dependent kinase 1/cyclin B1 (Homo sapiens), sequence (P06493 whole entry, looked up): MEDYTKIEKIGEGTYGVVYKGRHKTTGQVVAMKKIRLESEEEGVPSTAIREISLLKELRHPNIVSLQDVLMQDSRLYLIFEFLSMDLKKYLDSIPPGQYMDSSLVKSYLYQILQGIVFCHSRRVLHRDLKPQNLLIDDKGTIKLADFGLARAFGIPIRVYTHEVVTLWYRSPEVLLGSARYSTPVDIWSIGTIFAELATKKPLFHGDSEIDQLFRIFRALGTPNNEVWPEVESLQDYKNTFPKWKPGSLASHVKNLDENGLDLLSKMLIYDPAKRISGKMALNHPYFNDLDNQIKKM
Cyclin-dependent kinase 1/cyclin B1 (Homo sapiens), sequence (P14635 whole entry, looked up): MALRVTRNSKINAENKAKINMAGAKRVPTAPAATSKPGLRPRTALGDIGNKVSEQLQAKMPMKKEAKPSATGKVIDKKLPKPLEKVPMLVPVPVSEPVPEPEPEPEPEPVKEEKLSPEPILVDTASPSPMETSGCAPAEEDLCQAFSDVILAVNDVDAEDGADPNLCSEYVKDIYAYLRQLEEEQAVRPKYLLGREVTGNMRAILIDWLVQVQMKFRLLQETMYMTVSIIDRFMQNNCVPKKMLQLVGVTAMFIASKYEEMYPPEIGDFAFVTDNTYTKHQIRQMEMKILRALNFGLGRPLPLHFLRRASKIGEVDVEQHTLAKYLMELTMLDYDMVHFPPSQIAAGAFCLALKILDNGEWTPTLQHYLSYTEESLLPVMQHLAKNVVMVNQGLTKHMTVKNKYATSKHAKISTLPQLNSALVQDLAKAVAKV
Histone deacetylase 1, sequence (Q13547 whole entry): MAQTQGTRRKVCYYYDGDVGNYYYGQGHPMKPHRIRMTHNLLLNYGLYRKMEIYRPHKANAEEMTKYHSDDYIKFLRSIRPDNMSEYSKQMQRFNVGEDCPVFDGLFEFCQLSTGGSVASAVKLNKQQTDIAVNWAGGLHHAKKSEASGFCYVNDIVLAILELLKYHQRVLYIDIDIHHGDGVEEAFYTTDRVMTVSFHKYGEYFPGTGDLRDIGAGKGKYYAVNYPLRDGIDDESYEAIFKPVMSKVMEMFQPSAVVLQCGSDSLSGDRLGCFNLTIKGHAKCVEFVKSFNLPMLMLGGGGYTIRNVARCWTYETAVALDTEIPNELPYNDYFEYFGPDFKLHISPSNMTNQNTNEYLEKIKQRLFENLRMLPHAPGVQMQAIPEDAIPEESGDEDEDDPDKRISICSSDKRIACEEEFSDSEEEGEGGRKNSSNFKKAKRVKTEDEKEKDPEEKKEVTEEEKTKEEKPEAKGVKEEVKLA

`CN(C)C(=O)c1cc2cnc(Nc3ccc(NC(=O)CCCCCCC(=O)NO)cc3)nc2n1C1CCCC1`: the Activity in [1] was 2.41%; in series [3] it was “Dose-dependent effect”; in [6], 4.5%; in series [11] it was 7.31%; in series [15] it was 79.6%; in series [20], 97%. The Activity result in [21] was “Dose-dependent effect”. Further, the result in series [2], in [10], in series [12], in series [13] and in series [18] was Active. Also, in series [4], the inhibition result is “Active”. Also, the half-maximal inhibitory concentration (IC50) in series [5] was determined as 1870 nM. Moreover, the half-life in [7] was 14.9 h. In series [8], this compound gave a bioavailability of 18.4%. This compound came in with a Cmax in series [9] of 3850 ng/mL. In [14], this compound displayed an AUC(0-inf) of 6160 ng·h/mL. The solubility result in series [16] is “Insoluble”. Moreover, the inhibition in series [17] turned out to be 55%. The compound further yielded a mean residence time MRT inf in series [19] of 20.3 h.
